The text below walks through data of ChEMBL document CHEMBL4024758, “Structure-Based Design and Discovery of New M2 Receptor Agonists” (J Med Chem, 2017).

The structures appear in SMILES notation. Activity calls are given as the source filed them. No cut-off for these calls is given here.

The target in assay [1] is T1, Muscarinic acetylcholine receptor M3 (Homo sapiens, UniProt P20309). The assay is described as follows: Displacement of [3H]N-methyl-scopolamine bromide from human recombinant muscarinic M3 receptor expressed in HEK293T cell membranes after 1 hr by liquid scintillation counting method. Type of assay: cell-based, HEK-293T. For orientation: Loss of bound radioactivity is the signal in a displacement assay; it reports binding, not function.
Target sequence in this assay (P20309 whole entry): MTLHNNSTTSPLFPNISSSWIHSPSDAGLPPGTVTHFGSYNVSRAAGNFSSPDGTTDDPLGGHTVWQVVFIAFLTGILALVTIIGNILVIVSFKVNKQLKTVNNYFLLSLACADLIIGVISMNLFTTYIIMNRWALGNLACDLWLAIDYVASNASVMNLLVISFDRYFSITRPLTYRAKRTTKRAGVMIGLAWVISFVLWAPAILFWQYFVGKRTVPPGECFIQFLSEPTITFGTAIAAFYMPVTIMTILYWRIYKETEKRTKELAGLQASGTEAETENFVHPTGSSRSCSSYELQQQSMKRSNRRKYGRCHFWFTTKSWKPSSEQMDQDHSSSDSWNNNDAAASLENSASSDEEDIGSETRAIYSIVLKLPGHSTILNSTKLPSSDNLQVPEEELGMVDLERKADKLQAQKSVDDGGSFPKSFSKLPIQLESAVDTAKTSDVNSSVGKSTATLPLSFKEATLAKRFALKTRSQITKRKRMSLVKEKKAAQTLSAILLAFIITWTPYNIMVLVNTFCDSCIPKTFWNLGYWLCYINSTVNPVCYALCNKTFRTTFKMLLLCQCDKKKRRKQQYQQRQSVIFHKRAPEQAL

In assay [2] the target is T2, Muscarinic acetylcholine receptor M1 (Homo sapiens, UniProt P11229).
T2 sequence (P11229 whole entry): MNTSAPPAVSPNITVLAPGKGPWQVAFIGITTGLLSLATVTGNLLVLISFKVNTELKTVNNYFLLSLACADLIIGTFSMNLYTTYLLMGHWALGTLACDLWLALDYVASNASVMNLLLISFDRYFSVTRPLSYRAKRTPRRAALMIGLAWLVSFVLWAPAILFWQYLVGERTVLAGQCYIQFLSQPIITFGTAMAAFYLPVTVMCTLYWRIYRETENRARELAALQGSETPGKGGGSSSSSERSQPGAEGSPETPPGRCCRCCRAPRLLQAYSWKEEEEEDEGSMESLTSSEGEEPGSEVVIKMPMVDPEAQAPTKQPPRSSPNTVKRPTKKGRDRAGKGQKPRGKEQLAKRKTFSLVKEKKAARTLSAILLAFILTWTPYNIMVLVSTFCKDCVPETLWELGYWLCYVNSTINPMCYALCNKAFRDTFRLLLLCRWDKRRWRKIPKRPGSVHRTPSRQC
In words: Displacement of [3H]N-methyl-scopolamine bromide from human recombinant muscarinic M1 receptor expressed in HEK293T cell membranes after 1 hr by liquid scintillation counting method. Type of assay: cell-based, HEK-293T.

The target in assay [3] is T3, Muscarinic acetylcholine receptor M2 (Homo sapiens) (UniProt P08172).
T3 sequence (whole entry): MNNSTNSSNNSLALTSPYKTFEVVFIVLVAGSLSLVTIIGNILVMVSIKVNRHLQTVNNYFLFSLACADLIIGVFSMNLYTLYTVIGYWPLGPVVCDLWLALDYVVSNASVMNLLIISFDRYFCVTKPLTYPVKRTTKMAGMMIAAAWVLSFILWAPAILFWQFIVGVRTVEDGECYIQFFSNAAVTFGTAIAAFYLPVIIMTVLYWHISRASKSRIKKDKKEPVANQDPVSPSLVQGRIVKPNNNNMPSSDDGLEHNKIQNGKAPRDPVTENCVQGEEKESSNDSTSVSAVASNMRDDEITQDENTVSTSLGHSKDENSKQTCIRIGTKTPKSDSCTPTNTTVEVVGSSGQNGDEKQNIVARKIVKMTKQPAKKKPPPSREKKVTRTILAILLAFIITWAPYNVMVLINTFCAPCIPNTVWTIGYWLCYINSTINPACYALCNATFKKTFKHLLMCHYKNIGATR
In words: Agonist activity at recombinant human muscarinic M2 receptor expressed in CHO cells assessed as upregulation in ERK1/2 phosphorylation after 5 mins by alphascreen assay relative to ACh. Format: cell-based.

The target of assay [4] is T3, Muscarinic acetylcholine receptor M2 (Homo sapiens). In words: Agonist activity at Gi/o protein-coupled recombinant human muscarinic M2 receptor expressed in CHO-FlpIn cells preincubated for 60 mins followed by [35S]GTPgammaS addition after 30 mins by liquid scintillation counting method relative to ACh. Type of assay: functional, cell-based. Put shortly:
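Membranes (15 μg) came from CHO cells stably expressing M2R. They were equilibrated 60 min at 30 °C in buffer containing GDP plus ACh or compound. [35S]GTPγS (1 nM) was then added for 30 min at 30 °C. Samples were filtered on GF/B filters, washed with ice-cold 0.9% NaCl and counted by scintillation.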

For assay [5], the target named is T4, Muscarinic acetylcholine receptor M2 (Homo sapiens, UniProt P08172).
T4 sequence (P08172 whole entry): T3 sequence (whole entry)
The assay is described as follows: Agonist activity at recombinant human muscarinic M2 receptor expressed in CHO cells assessed as upregulation in ERK1/2 phosphorylation after 5 mins by alphascreen assay. Type of assay: cell-based. For orientation: In Alpha technology, singlet oxygen from a donor bead excites a nearby acceptor bead.

The target of assay [6] is T4, Muscarinic acetylcholine receptor M2. In words: Displacement of [3H]N-methyl-scopolamine bromide from human recombinant muscarinic M2 receptor expressed in HEK293T cell membranes after 1 hr by liquid scintillation counting method. More on the design: species or system HEK-293T.
The target of assay [7] is T5, Muscarinic acetylcholine receptor M1 (Homo sapiens) (UniProt P11229).
T5 sequence (whole entry): T2 sequence (P11229 whole entry)
In words: Agonist activity at Gq/11 coupled recombinant human M1 mAChR expressed in CHO-FlpIn cells assessed as IP-one accumulation after 40 mins by HTRF assay relative to ACh. Format: cell-based. Put shortly: (§1)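 Stably transfected CHO-FlpIn whole cells, 20000/well, grown overnight at 37 °C with 5% CO2. Cells were washed with PBS, then held 60 min at 37 °C in HEPES stimulation buffer with 50 mM LiCl, pH 7.4. ACh or test ligand was added and incubated 40 min.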
In general terms: TR-FRET usually uses a lanthanide donor and a delayed reading to cut background.

Assay [8] concerns the target T4, Muscarinic acetylcholine receptor M2. The assay is described as follows: Agonist activity at human recombinant muscarinic M2 receptor co-expressed with Galphaqi5-HA in African green monkey COS7 cells assessed as IP accumulation after 2 hrs in presence of myo-[3H]inositol by liquid scintillation counting method. Type of assay: functional.
Assay [9] concerns the target T3, Muscarinic acetylcholine receptor M2 (Homo sapiens). The assay is described as follows: Agonist activity at recombinant human muscarinic M2 receptor expressed in HEK293 cells co-expressing beta-arrestin assessed as increase in beta-arrestin recruitment after 24 hrs by Bright-Glo luminescence assay relative to ACh. Format: cell-based. In outline: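 HEK293 cells stably expressing tTA-dependent luciferase and β-arrestin-TEV protease were transiently transfected with M2-TEV-tTA. Next day, cells were plated at 15000/well in DMEM with 1% FBS. After ≥6 h, compound (0–100 μM, in HBSS-HEPES pH 7.4) was added. The following day, luminescence was read with Bright-Glo. Results are from 4–5 experiments in triplicate.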

The target of assay [10] is T4, Muscarinic acetylcholine receptor M2. In words: Agonist activity at recombinant human muscarinic M2 receptor expressed in HEK293 cells assessed as inhibition of forskolin-mediated cAMP accumulation after 10 mins by FRET assay. Type of assay: functional, cell-based.
Assay [11] concerns the target T3, Muscarinic acetylcholine receptor M2 (Homo sapiens). The assay is described as follows: Agonist activity at recombinant human muscarinic M2 receptor expressed in HEK293 cells assessed as inhibition of forskolin-mediated cAMP accumulation after 10 mins by FRET assay relative to ACh. Type of assay: functional, cell-based. In outline: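 HEK293 cells stably expressed the Epac FRET cAMP sensor and M2AChR-tetO, induced with 2 μg/mL doxycycline and 1 mM sodium butyrate for 40 h. Basal CFP/YFP was read after 20 min at 37 °C. […] Basal was subtracted; results are from 4–5 experiments in duplicate.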

In assay [12] the target is T1, Muscarinic acetylcholine receptor M3.
Target sequence in this assay (P20309 whole entry): as the sequence (P20309 whole entry) above
Assay [13] deals with T2, Muscarinic acetylcholine receptor M1. In words: Displacement of [3H]N-methyl-scopolamine from human recombinant muscarinic M1 receptor expressed in CHO-FlpIn cells after 6 hrs by liquid scintillation counting method. Format: cell-based. The following applies: read-out: Ki(app).
Assay [14] has the same target. The assay is described as follows: Agonist activity at Gq/11 coupled recombinant human muscarinic M1 AChR expressed in CHO-FlpIn cells assessed as IP-one accumulation after 40 mins by HTRF assay. Format: cell-based.
Assay [15] deals with T3, Muscarinic acetylcholine receptor M2 (Homo sapiens). In words: Agonist activity at human recombinant muscarinic M2 receptor co-expressed with Galphaqi5-HA in African green monkey COS7 cells assessed as IP accumulation after 2 hrs in presence of myo-[3H]inositol by liquid scintillation counting method relative to carbachol. Type of assay: functional.
The target in assay [16] is T4, Muscarinic acetylcholine receptor M2. In words: Agonist activity at Gi/o protein-coupled recombinant human muscarinic M2 receptor expressed in CHO-FlpIn cells preincubated for 60 mins followed by [35S]GTPgammaS addition measured after 30 mins by liquid scintillation counting method. Type of assay: functional, cell-based.
Assay [17] shares this target. In words: Displacement of [3H]N-methyl-scopolamine from human recombinant muscarinic M2 receptor expressed in CHO-FlpIn cells after 6 hrs by liquid scintillation counting method. Format: cell-based. The settings on record: read-out: Ki(app).
The target of assay [18] is T3, Muscarinic acetylcholine receptor M2 (Homo sapiens). The assay is described as follows: Agonist activity at Gi/o coupled recombinant human M2 mAChR expressed in CHO-FlpIn cells assessed as IP-one accumulation after 40 mins by HTRF assay. Format: cell-based. In outline:
as §1

The target in assay [19] is T1, Muscarinic acetylcholine receptor M3. In words: Agonist activity at Gq/11 coupled recombinant human M3 mAChR expressed in CHO-FlpIn cells assessed as IP-one accumulation at 100 uM after 40 mins by HTRF assay relative to ACh. Type of assay: cell-based.
Target sequence in this assay (P20309 whole entry, looked up): as the sequence (P20309 whole entry) above
Assay [20] concerns the target T2, Muscarinic acetylcholine receptor M1. In words: Agonist activity at recombinant human muscarinic M1 receptor expressed in CHO cells assessed as upregulation in ERK1/2 phosphorylation after 5 mins by alphascreen assay. Type of assay: cell-based.
Assay [21] deals with T1, Muscarinic acetylcholine receptor M3. The assay is described as follows: Displacement of [3H]N-methyl-scopolamine from human recombinant muscarinic M3 receptor expressed in CHO-FlpIn cells after 6 hrs by liquid scintillation counting method. Format: cell-based. The following applies: read-out: Ki(app).
Target sequence in this assay (P20309 whole entry): as the sequence (P20309 whole entry) above
For assay [22], the target named is T4, Muscarinic acetylcholine receptor M2. The assay is described as follows: Agonist activity at recombinant human muscarinic M2 receptor expressed in HEK293 cells co-expressing beta-arrestin assessed as increase in beta-arrestin recruitment after 24 hrs by Bright-Glo luminescence assay. Format: cell-based. Put shortly: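 HEK293 cells stably expressing tTA-dependent luciferase and β-arrestin-TEV protease, transiently transfected with M2-TEV-tTA; next day plated 15000 cells/well in DMEM 1% FBS on poly-D-lysine; after ≥6 h, compounds 0–100 μM in HBSS-HEPES; following day Bright-Glo added, luminescence after 20 min; 4–5 experiments in triplicate.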

In assay [23] the target is T5, Muscarinic acetylcholine receptor M1 (Homo sapiens). The assay is described as follows: Agonist activity at recombinant human muscarinic M1 receptor expressed in CHO cells assessed as upregulation in ERK1/2 phosphorylation after 5 mins by alphascreen assay relative to ACh. Format: cell-based.
In assay [24] the target is T1, Muscarinic acetylcholine receptor M3. This is another data set of the same source.
Target sequence in this assay (P20309 whole entry, looked up): as the sequence (P20309 whole entry) above
Assay [25] concerns the target Neuronal acetylcholine receptor; alpha4/beta2 (Homo sapiens, UniProt P17787+P43681). In words: Displacement of [3H]cytisine from alpha4beta2 nAChR expressed in human recombinant SH-SY5Y cell membranes after 120 mins.
Assay [26] deals with T3, Muscarinic acetylcholine receptor M2 (Homo sapiens). The settings on record: 10 uM.

Sequence of Neuronal acetylcholine receptor; alpha4/beta2 (P17787 whole entry): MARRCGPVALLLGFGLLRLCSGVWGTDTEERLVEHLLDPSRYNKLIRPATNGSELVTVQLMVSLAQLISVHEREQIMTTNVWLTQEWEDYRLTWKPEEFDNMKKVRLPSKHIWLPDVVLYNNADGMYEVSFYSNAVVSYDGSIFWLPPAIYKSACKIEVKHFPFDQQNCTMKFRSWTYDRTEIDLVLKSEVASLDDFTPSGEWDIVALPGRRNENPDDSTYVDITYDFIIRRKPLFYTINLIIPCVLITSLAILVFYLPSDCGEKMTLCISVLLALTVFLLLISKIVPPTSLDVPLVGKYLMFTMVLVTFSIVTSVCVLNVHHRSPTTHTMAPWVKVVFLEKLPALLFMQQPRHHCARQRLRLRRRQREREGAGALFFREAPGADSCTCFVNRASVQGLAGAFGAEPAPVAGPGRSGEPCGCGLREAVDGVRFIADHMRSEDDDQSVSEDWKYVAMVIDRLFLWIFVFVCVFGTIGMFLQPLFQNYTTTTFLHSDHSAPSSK
Sequence of Neuronal acetylcholine receptor; alpha4/beta2 (P43681 whole entry): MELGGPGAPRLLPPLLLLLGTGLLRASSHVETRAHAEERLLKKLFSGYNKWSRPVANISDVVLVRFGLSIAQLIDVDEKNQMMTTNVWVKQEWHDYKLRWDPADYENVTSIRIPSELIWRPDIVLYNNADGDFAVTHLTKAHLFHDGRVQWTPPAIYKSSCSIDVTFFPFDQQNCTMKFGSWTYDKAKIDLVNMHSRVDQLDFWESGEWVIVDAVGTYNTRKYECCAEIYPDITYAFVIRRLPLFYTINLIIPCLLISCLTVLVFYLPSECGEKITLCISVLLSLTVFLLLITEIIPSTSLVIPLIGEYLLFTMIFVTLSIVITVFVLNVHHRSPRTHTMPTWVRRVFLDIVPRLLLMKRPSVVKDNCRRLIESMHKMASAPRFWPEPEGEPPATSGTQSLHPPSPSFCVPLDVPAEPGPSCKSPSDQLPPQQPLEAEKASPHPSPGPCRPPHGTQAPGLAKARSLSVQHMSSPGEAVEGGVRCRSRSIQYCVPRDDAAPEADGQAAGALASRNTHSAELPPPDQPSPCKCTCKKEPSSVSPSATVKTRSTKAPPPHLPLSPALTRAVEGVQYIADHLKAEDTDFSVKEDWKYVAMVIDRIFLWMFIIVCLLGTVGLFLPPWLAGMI

What is called Emax is the maximal effect, on the per cent scale that the assay sets. What is called EC50 is the midpoint of the concentration-response curve. For `COc1cccc(CC[N+](C)(C)C)c1`, the Ki in [1] is over 50 µM; in assay [2], 33 µM; in assay [6] it was 14 µM; in assay [13] it was 52 µM; in assay [17], 9.1 µM; in assay [21], 81 µM. For the same molecule, the Emax in assay [3] is 92%; in [4], 100%; in assay [7], 48%; in [9], 133%; in assay [11], 108%; in [15], 75%. The Emax is 43% in [19] and 53% in assay [23]. Besides, the EC50 came out at 0.83 µM in [5]; 12 µM in [8]; 6.3 µM in assay [10]; 10 µM in assay [12]; 9.1 µM in assay [14]; 7.8 µM in [16]. The figures for the EC50 in assay [20] and in assay [22] were 0.54 µM and 14 µM, respectively. In addition, in [18], the result was inactive.
On to `C[N+](C)(C)CCc1ccc2c(c1)OCC2`, for which the Ki in assay [1] stood at 6.3 µM; in assay [2], 6.4 µM; in [6], 13 µM; in [13] it was 6.8 µM; in [17], 2 µM; in assay [21], 7.8 µM. In assay [25], the Ki was 9.7 µM. Also, the Emax in assay [3] was 100%; in assay [4] it was 100%; in assay [7], 8%; in assay [9], 118%; in assay [11] it was 102%; in assay [15], 62%. For the same molecule, the Emax in assay [19] was determined as 17%. The EC50 in assay [5] was 0.24 µM; in assay [8] it was 21 µM; in assay [10] it was 11 µM; in assay [12], 3.7 µM; in assay [14] it was 4.8 µM; in assay [16], 3.3 µM. In addition, the EC50 in [22] was 17 µM. Besides, in [18], the result was inactive. In assay [24], this molecule came in with a pEC50 of 5.43 µM.
For `COc1cccc(CCC[N+](C)(C)C)c1`, the values for the Ki in [1], in assay [2] and in assay [6] were 0.62 µM, 0.33 µM and 0.63 µM, respectively. This molecule also gave an Emax in assay [26] of under 10%.
